Results: ChEMBL document CHEMBL3272012, “5-(Tetradecyloxy)-2-furancarboxylic acid and related hypolipidemic fatty acid-like alkyloxyarylcarboxylic acids” (J Med Chem, 1977)
Each block holds one compound with its values, some of them ahead of it.

Columns and labels:
[1] = test system: Rattus norvegicus; assay: Hypolipidemic activity in Wistar rat assessed as reduction in plasma cholesterol level at 417 umol/kg/day administered through diet for 4 days; assay type: functional; settings: 96 h
In short: (§1)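 Young male Wistar rats, 170-190 g initial weight, groups of six, given compound mixed thoroughly into Purina Lab Chow ad libitum for 4 or 10 days as stated. Daily dose calculated from food consumption and body weight. Bled by cardiac puncture at end of treatment; plasma cholesterol measured by automated procedure. Expressed as percent reduction versus simultaneous untreated control group; Student's t test.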

[2] = test system: Rattus norvegicus; assay: Hypolipidemic activity in Wistar rat assessed as reduction in plasma triglyceride level at 417 umol/kg/day administered through diet for 4 days; assay type: functional; settings: 96 h
[3] = test system: Rattus norvegicus; assay: Increase in liver weight in Wistar rat at 417 umol/kg/day administered through diet for 4 days; assay type: ADME, organism-based; settings: in vivo, po, 96 h
[4] = test system: Rattus norvegicus; assay: Hypolipidemic activity in Wistar rat assessed as reduction in plasma triglyceride level at 332 umol/kg/day administered through diet for 10 days; assay type: functional; settings: 240 h
In short: (§2)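 Young male Wistar rats, 170-190 g initial weight, six per group, fed drug mixed thoroughly into Purina Lab Chow ad libitum for the stated days; daily dose calculated from food consumption and body weight. Bled by cardiac puncture at end; plasma cholesterol and triglycerides by automated procedures, expressed as percent reduction versus simultaneous untreated controls; Student's t test.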

[5] = test system: Rattus norvegicus; assay: Hypolipidemic activity in Wistar rat assessed as reduction in plasma triglyceride level at 169 umol/kg/day administered through diet for 10 days; assay type: functional; settings: 240 h; in short: as §2
[6] = test system: Rattus norvegicus; assay: Hypolipidemic activity in Wistar rat assessed as reduction in plasma triglyceride level at 84 umol/kg/day administered through diet for 10 days; assay type: functional; settings: 240 h
[7] = test system: Rattus norvegicus; assay: Hypolipidemic activity in Wistar rat assessed as reduction in plasma cholesterol level at 332 umol/kg/day administered through diet for 10 days; assay type: functional; settings: 240 h
In short: (§3)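 Young male Wistar rats, 170-190 g at start, in groups of six, given compound mixed into Purina Lab Chow ad libitum for 4 or 10 days as stated. Daily dose was calculated from food consumption and body weight. Plasma was taken by cardiac puncture at the end and cholesterol measured by automated procedure. Results are % reduction versus a concurrent untreated control group, with Student's t test.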

[8] = test system: Rattus norvegicus; assay: Hypolipidemic activity in Wistar rat assessed as reduction in plasma cholesterol level at 169 umol/kg/day administered through diet for 10 days; assay type: functional; settings: 240 h; in short: as §3
[9] = test system: Rattus norvegicus; assay: Hypolipidemic activity in Wistar rat assessed as reduction in plasma cholesterol level at 84 umol/kg/day administered through diet for 10 days; assay type: functional; settings: AT84, Plasma, 240 h
In short: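 Young male Wistar rats (initial weight 170-190 g), groups of six, fed compound mixed into Purina Lab Chow ad libitum for 4 or 10 days; daily dose calculated from food consumption and body weight. Bled by cardiac puncture; plasma cholesterol and triglycerides by automated procedures; percent reduction versus simultaneous untreated controls, Student's t test.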

[10] = test system: Rattus norvegicus; assay: Increase in liver weight in Wistar rat at 332 umol/kg/day administered through diet for 10 days; assay type: ADME, organism-based; settings: in vivo, po, 240 h
[11] = test system: Rattus norvegicus; assay: Increase in liver weight in Wistar rat at 169 umol/kg/day administered through diet for 10 days; assay type: ADME, organism-based; settings: in vivo, po, 240 h
[12] = test system: Rattus norvegicus; assay: Increase in liver weight in Wistar rat at 84 umol/kg/day administered through diet for 10 days; assay type: ADME, organism-based; settings: in vivo, po, 240 h
[13] = test system: Rattus norvegicus; assay: Increase in cholesterol level in Wistar rat liver at 332 umol/kg/day administered through diet for 10 days; assay type: ADME, organism-based; settings: in vivo, po, 240 h
[14] = test system: Rattus norvegicus; assay: Increase in cholesterol level in Wistar rat liver at 169 umol/kg/day administered through diet for 10 days; assay type: ADME, organism-based; settings: in vivo, po, 240 h
[15] = test system: Rattus norvegicus; assay: Increase in cholesterol level in Wistar rat liver at 84 umol/kg/day administered through diet for 10 days; assay type: ADME, organism-based; settings: in vivo, po, 240 h
[16] = test system: Rattus norvegicus; assay: Hypolipidemic activity in Wistar rat assessed as reduction in plasma cholesterol level at 369 umol/kg/day administered through diet for 4 days; assay type: functional; settings: 96 h; in short: as §3
[17] = test system: Rattus norvegicus; assay: Hypolipidemic activity in Wistar rat assessed as reduction in plasma triglyceride level at 369 umol/kg/day administered through diet for 4 days; assay type: functional; settings: 96 h
In short: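 Young male Wistar rats, 170-190 g at start, six per group, given compound mixed into Purina Lab Chow, fed ad libitum for 4 or 10 days. Daily dose calculated from food consumption and body weight. Rats bled by cardiac puncture at end of treatment. Plasma triglycerides determined by automated procedure. Expressed as percent reduction versus a concurrent untreated control group, Student's t test.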

[18] = test system: Rattus norvegicus; assay: Increase in liver weight in Wistar rat at 369 umol/kg/day administered through diet for 4 days; assay type: ADME, organism-based; settings: in vivo, po, 96 h
[19] = test system: Rattus norvegicus; assay: Increase in liver weight in Wistar rat at 404 umol/kg/day administered through diet for 4 days; assay type: ADME, organism-based; settings: in vivo, po, 96 h
[20] = test system: Rattus norvegicus; assay: Hypolipidemic activity in Wistar rat assessed as reduction in plasma triglyceride level at 406 umol/kg/day administered through diet for 10 days; assay type: functional; settings: 240 h
[21] = test system: Rattus norvegicus; assay: Hypolipidemic activity in Wistar rat assessed as reduction in plasma triglyceride level at 400 umol/kg/day administered through diet for 4 days; assay type: functional; settings: 96 h
[22] = test system: Rattus norvegicus; assay: Hypolipidemic activity in Wistar rat assessed as reduction in plasma cholesterol level at 406 umol/kg/day administered through diet for 10 days; assay type: functional; settings: 240 h; in short: as §3
[23] = test system: Rattus norvegicus; assay: Hypolipidemic activity in Wistar rat assessed as reduction in plasma cholesterol level at 400 umol/kg/day administered through diet for 4 days; assay type: functional; settings: 96 h; in short: as §3
[24] = test system: Rattus norvegicus; assay: Increase in liver weight in Wistar rat at 406 umol/kg/day administered through diet for 10 days; assay type: ADME, organism-based; settings: in vivo, po, 240 h
[25] = test system: Rattus norvegicus; assay: Increase in liver weight in Wistar rat at 400 umol/kg/day administered through diet for 4 days; assay type: ADME, organism-based; settings: in vivo, po, 96 h
[26] = test system: Rattus norvegicus; assay: Increase in cholesterol level in Wistar rat liver at 406 umol/kg/day administered through diet for 10 days; assay type: ADME, organism-based; settings: in vivo, po, 240 h
[27] = test system: Rattus norvegicus; assay: Increase in cholesterol level in Wistar rat liver at 400 umol/kg/day administered through diet for 4 days; assay type: ADME, organism-based; settings: in vivo, po, 96 h
[28] = test system: Rattus norvegicus; assay: Increase in liver weight in Wistar rat at 428 umol/kg/day administered through diet for 4 days; assay type: ADME, organism-based; settings: in vivo, po, 96 h
[29] = test system: Rattus norvegicus; assay: Hypolipidemic activity in Wistar rat assessed as reduction in plasma cholesterol level at 463 umol/kg/day administered through diet for 4 days; assay type: functional; settings: 96 h; in short: as §1
[30] = test system: Rattus norvegicus; assay: Hypolipidemic activity in Wistar rat assessed as reduction in plasma triglyceride level at 463 umol/kg/day administered through diet for 4 days; assay type: functional; settings: 96 h
[31] = test system: Rattus norvegicus; assay: Increase in liver weight in Wistar rat at 463 umol/kg/day administered through diet for 4 days; assay type: ADME, organism-based; settings: in vivo, po, 96 h

Activity [10]: 5% | Activity [11]: 1% | Activity [12]: 0% | Activity [13]: 10% | Activity [14]: 2% | Activity [15]: 0%
SMILES: CCCCCCCCCCCCCCOc1ccc(C(=O)CC(=O)OCc2ccccc2)cc1
inhibition in vivo at 332 µmol/kg [4]: 43% | inhibition in vivo at 169 µmol/kg [5]: 70% | inhibition in vivo at 84 µmol/kg [6]: 8% | inhibition in vivo at 332 µmol/kg [7]: 24% | inhibition in vivo at 169 µmol/kg [8]: 15% | inhibition in vivo at 84 µmol/kg [9]: 16%

Activity [19]: 6%
SMILES: CCCCCCCCCCCCCCCCSc1ccc(C(=O)O)cc1

Activity [24]: 34% | Activity [25]: 22% | Activity [26]: 24% | Activity [27]: 32%
SMILES: CCCCCCCCCCCCOc1ccc(C(=O)CC(=O)OC)cc1
inhibition in vivo at 406 µmol/kg [20]: 71% | inhibition in vivo at 400 µmol/kg [21]: 84% | inhibition in vivo at 406 µmol/kg [22]: 27% | inhibition in vivo at 400 µmol/kg [23]: 35%

Activity [28]: 6%
SMILES: CCCCCCCCCCCCCCSc1ccc(C(=O)O)cc1

Continued, compound first:

SMILES: CCCCCCCCCCCCCCOc1ccc(C(=O)OC)c(OC)c1
inhibition in vivo at 417 µmol/kg [1]: 7% | inhibition in vivo at 417 µmol/kg [2]: 0% | Activity [3]: 0%

SMILES: CCCCCCCCCCCCCCOc1ccc(C(=O)C(Cl)(Cl)Cl)o1
inhibition in vivo at 369 µmol/kg [16]: 9% | inhibition in vivo at 369 µmol/kg [17]: 33% | Activity [18]: 6%

SMILES: CCCCCCCCCCCCCCSc1ccc(C(=O)O)s1
inhibition in vivo at 463 µmol/kg [29]: 15% | inhibition in vivo at 463 µmol/kg [30]: 61% | Activity [31]: 4%
